Activity calls are given as the source filed them. The rule behind the calls is not given here.
Assays:
[1] = target: T1, Angiotensin II receptor (Rattus norvegicus, UniProt P29089+P25095+P35351); test: Inhibition of radioligand [3H]angiotensin II binding to angiotensin II receptor of rat adrenal cortical membrane
T1 sequence (P29089 whole entry): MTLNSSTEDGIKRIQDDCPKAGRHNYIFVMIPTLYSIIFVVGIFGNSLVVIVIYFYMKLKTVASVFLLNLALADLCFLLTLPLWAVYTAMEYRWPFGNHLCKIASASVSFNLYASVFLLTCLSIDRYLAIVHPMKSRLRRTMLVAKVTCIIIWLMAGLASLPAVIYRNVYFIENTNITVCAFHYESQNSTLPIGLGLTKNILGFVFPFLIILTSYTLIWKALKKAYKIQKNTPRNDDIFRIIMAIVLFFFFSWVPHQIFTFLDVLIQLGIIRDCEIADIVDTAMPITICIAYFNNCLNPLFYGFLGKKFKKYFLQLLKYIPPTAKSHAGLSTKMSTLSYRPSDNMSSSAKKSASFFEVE
T1 sequence (P25095 whole entry): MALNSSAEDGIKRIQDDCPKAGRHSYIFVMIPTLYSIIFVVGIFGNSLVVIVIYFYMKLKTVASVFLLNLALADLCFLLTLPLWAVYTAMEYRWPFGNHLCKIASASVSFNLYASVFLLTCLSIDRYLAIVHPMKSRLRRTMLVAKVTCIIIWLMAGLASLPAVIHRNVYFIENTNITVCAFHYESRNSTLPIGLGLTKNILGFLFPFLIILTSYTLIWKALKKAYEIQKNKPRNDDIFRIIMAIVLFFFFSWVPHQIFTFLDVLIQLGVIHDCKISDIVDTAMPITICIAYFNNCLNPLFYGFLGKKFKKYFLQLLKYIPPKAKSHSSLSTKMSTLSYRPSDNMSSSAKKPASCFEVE
T1 sequence (P35351 whole entry): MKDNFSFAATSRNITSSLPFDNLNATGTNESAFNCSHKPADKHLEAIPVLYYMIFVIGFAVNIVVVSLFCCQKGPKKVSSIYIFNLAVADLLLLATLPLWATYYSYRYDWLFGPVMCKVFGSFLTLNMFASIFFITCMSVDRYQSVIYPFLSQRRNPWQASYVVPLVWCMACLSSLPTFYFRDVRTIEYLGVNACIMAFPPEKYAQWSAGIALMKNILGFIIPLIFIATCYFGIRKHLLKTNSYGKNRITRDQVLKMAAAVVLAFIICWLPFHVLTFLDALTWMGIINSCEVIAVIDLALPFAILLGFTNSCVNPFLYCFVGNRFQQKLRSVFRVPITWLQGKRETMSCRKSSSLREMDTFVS
Method in brief: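 Rat adrenal cortical microsomes came from male Sprague-Dawley CD rats (300-400 g) and were prepared at 4 °C in sucrose/EDTA/Tris pH 7.4. Samples were filtered and counted, in duplicate. Specific binding was defined with 1 µM unlabeled AII. IC50 was taken from the linear portion of the displacement curve.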

[2] = tested on: Rattus norvegicus; test: Blood pressure lowering activity in renal hypertensive rats after peroral administration; type: functional
Method in brief: (§1)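 Conscious male Sprague-Dawley CD rats, six days after left renal artery ligation and with jugular and carotid cannulae, were dosed by oral gavage at 1-100 mg/kg (4-6 rats/dose). Mean arterial pressure was monitored for 3 h.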

[3] = tested on: Rattus norvegicus; test: Blood pressure lowering activity in renal hypertensive rats after intravenous administration; type: functional
Method in brief: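 Male Sprague-Dawley CD rats had the left renal artery ligated under hexobarbital (100 mg/kg ip). Six days later the jugular vein and carotid artery were cannulated under hexobarbital (90 mg/kg ip). Compound was given intravenously to the conscious hypertensive rats while mean arterial pressure was recorded.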

[4] = tested on: Rattus norvegicus; test: Blood pressure lowering activity in renal hypertensive rats after peroral administration; Inactive indicates fail to cause significant drop in blood pressure even at 100 mg/kg (in vivo); type: functional, organism-based; set-up: dose 100 mg/kg; method in brief: as §1
[5] = Ionization constant for the compound; type: physicochemical, Rattus norvegicus

Compound | IC50 [1] | Activity [2] | Activity [3] | Activity [4] | pKa [5]
CCCCc1nc(Cl)c(C=O)n1Cc1ccc(-c2cccc(-c3nn[nH]n3)c2)cc1 | > 1000 nM | 30 mg/kg | >10 mg/kg |  | 
CCCCc1ncc(CO)n1Cc1ccc(-c2ccccc2C(=O)O)cc1 | 270 nM |  | 10 mg/kg | inactive | 
CCCCc1nc(Cl)c(CO)n1Cc1ccc(-c2c(OC)cccc2C(=O)O)cc1 | 3000 nM | 100 mg/kg | 10 mg/kg |  | 
CCCCc1nc(Cl)c(CO)n1Cc1ccc(-c2ccccc2C(N)=O)cc1 | 35000 nM |  |  |  | 
CCCCCc1nc(Cl)c(CO)n1Cc1ccc(-c2ccccc2C(=O)O)cc1 | 980 nM | 30 mg/kg | 3 mg/kg |  | 
CCCCc1nc(Cl)c(CNC(=O)OC)n1Cc1ccc(-c2ccccc2C(=O)O)cc1 | 250 nM | 30 mg/kg | 3 mg/kg |  | 
CCCCc1nc(Cl)c(C(O)c2ccccc2)n1Cc1ccc(-c2ccccc2-c2nn[nH]n2)cc1 (stereo unspecified) | 410 nM | >30 mg/kg | 3 mg/kg |  | 
CCCCc1nc(Cl)c(CO)n1Cc1ccc(-c2ccccc2-c2n[nH]c(C(F)(F)F)n2)cc1 | 370 nM | 10 mg/kg | 1 mg/kg |  | 
CCCCc1nc(Cl)c(C(=O)OC)n1Cc1ccc(-c2ccccc2C(=O)O)cc1 | 340 nM | 100 mg/kg | 10 mg/kg |  | 
CCCCc1nc(Br)c(CO)n1Cc1ccc(-c2ccccc2-c2nn[nH]n2)cc1 |  | 3 mg/kg | 0.3 mg/kg |  | 
CCCCc1nc(Cl)c(CNC(=O)Nc2cccc3ccccc23)n1Cc1ccc(-c2ccccc2C(=O)O)cc1 | 3000 nM |  | 10 mg/kg | inactive | 
CCCCc1nc(Cl)c(COC)n1Cc1ccc(-c2ccccc2-c2nn[nH]n2)cc1 |  | 3 mg/kg | 1 mg/kg |  | 6
CCCCc1nc(Cl)c(COC)n1Cc1ccc(-c2ccccc2Cc2nnn[nH]2)cc1 | 300 nM | 100 mg/kg | 10 mg/kg |  | 
CCCCc1nc(Cl)c(CO)n1Cc1ccc(-c2cccc(C)c2C(=O)O)cc1 | 1900 nM | 10 mg/kg | 3 mg/kg |  | 
CCCCc1nc(Cl)c(CNC(=O)OCC)n1Cc1ccc(-c2ccccc2C(=O)O)cc1 | 200 nM | 100 mg/kg | 10 mg/kg |  | 
CCCCCCc1nc(Cl)c(CO)n1Cc1ccc(-c2ccccc2C(=O)O)cc1 |  |  | 10 mg/kg | inactive | 
CCCCc1nc(C(F)(F)F)c(CO)n1Cc1ccc(-c2ccccc2C(=O)O)cc1 | 62 nM | 30 mg/kg | 3 mg/kg |  | 
CCCCc1nc(Cl)c(CO)n1Cc1ccc(-c2ccccc2-c2[nH]nnc2C#N)cc1 | 280 nM | >10 mg/kg | >1 mg/kg |  | 
CCCCc1nc(Cl)c(CNC(=O)OC)n1Cc1ccc(-c2ccccc2-c2nn[nH]n2)cc1 | 60 nM | >10 mg/kg | 1 mg/kg |  | 
CCCCc1nc(Cl)c(COC)n1Cc1ccc(-c2ccccc2NS(=O)(=O)C(F)(F)F)cc1 |  | 100 mg/kg | 10 mg/kg |  | 4.5
CCCCc1nc(Cl)c(/C=N/NS(=O)(=O)c2ccccc2)n1Cc1ccc(-c2ccccc2-c2nn[nH]n2)cc1 | 660 nM | 30 mg/kg | 3 mg/kg |  | 
CCCCc1nc(Br)c(CO)n1Cc1ccc(-c2ccccc2C(=O)O)cc1 | 90 nM | 30 mg/kg | 3 mg/kg |  | 
O=C(O)c1ccccc1-c1ccc(Cn2c(-c3ccccc3)nc(Cl)c2CO)cc1 |  | 100 mg/kg | 10 mg/kg |  | 

Compound | IC50 [1] | Activity [2] | Activity [3] | Activity [4] | pKa [5]
CCCCc1nc(Cl)c(C(=O)N(C)C)n1Cc1ccc(-c2ccccc2C(=O)O)cc1 | 1300 nM | 10 mg/kg | 10 mg/kg |  | 
CCCCc1nc(Cl)c(C=O)n1Cc1ccc(-c2ccccc2-c2nn[nH]n2)cc1 | 20 nM | 3 mg/kg | 0.3 mg/kg |  | 
CCCCc1nc(Cl)c(C=O)n1Cc1ccc(-c2ccccc2-c2[nH]nnc2F)cc1 | 13000 nM |  | >10 mg/kg | inactive | 
CCCCc1nc(Cl)c(CN)n1Cc1ccc(-c2ccccc2C(=O)O)cc1 | 3200 nM |  |  |  | 
CCCCc1nc(Cl)c(CO)n1Cc1ccc(-c2ccc(C(=O)O)cc2)cc1 |  |  | >10 mg/kg | inactive | 
CCCCc1nc(Cl)c(CNC(=O)NC)n1Cc1ccc(-c2ccccc2C(=O)O)cc1 | 240 nM |  | 10 mg/kg | inactive | 
CCCCc1nc(I)c(CO)n1Cc1ccc(-c2ccccc2C(=O)O)cc1 | 61 nM | 100 mg/kg | 10 mg/kg |  | 
CCCCc1nc(Cl)c(C(N)=O)n1Cc1ccc(-c2ccccc2C(=O)O)cc1 | 150 nM | 100 mg/kg | 10 mg/kg |  | 
CCCCc1nc(Cl)c(/C=N/NC2=NCCN2)n1Cc1ccc(-c2ccccc2-c2nn[nH]n2)cc1 | 290 nM | 30 mg/kg | 3 mg/kg |  | 
CCCCc1nc([N+](=O)[O-])c(CO)n1Cc1ccc(-c2ccccc2C(=O)O)cc1 | 260 nM |  | 10 mg/kg | inactive | 
CCCCc1nc(Cl)c(COC)n1Cc1ccc(-c2ccccc2C(=O)O)cc1 |  | 100 mg/kg | 10 mg/kg |  | 5
CCCCc1nc(Cl)c(CO)n1Cc1ccc(-c2ccccc2-c2[nH]nnc2C(=O)OC)cc1 | 260 nM | >10 mg/kg | >1 mg/kg |  | 7
CCc1nc(Cl)c(CO)n1Cc1ccc(-c2ccccc2C(=O)O)cc1 | 1700 nM | 100 mg/kg | 10 mg/kg |  | 
CCCCc1nc(Cl)c(COC)n1Cc1ccc(-c2ccccc2C(=O)Nc2nn[nH]n2)cc1 |  |  | 10 mg/kg |  | 
CCCCc1nc(Cl)c(CO)n1Cc1ccc(-c2ccccc2NS(=O)(=O)C(F)(F)F)cc1 |  | 100 mg/kg | 10 mg/kg |  | 4.5
C=CCOC(=O)NCc1c(Cl)nc(CCCC)n1Cc1ccc(-c2ccccc2C(=O)O)cc1 | 390 nM | 100 mg/kg | 10 mg/kg |  | 
CCCCc1nc(Cl)c(CNC(=O)OC23C[C@H]4C[C@@H](C2)C[C@@H](C3)C4)n1Cc1ccc(-c2ccccc2C(=O)O)cc1 | 600 nM | 30 mg/kg | 3 mg/kg |  | 
CCCCc1nc(Cl)c(CO)n1Cc1ccc(-c2ccccc2NC(=O)C(F)(F)F)cc1 |  |  | 10 mg/kg | inactive | 9.5
CCCCc1nc(I)c(CO)n1Cc1ccc(-c2ccccc2-c2nn[nH]n2)cc1 |  | 10 mg/kg | 1 mg/kg |  | 
CCCc1nc(Cl)c(CO)n1Cc1ccc(-c2ccccc2C(=O)O)cc1 | 160 nM | 30 mg/kg | 3 mg/kg |  | 
CCCCc1nc(Cl)c(CO)n1Cc1ccc(-c2cccc(C(=O)O)c2)cc1 |  | 100 mg/kg | 45 mg/kg |  | 
CCCCc1nc(Cl)c(CNC(=O)NC(C)c2cccc3ccccc23)n1Cc1ccc(-c2ccccc2C(=O)O)cc1 (stereo unspecified) | 700 nM |  | >10 mg/kg | inactive | 
CCCCc1nc(Cl)c(COC(C)=O)n1Cc1ccc(-c2ccccc2C(=O)O)cc1 |  | 100 mg/kg | 10 mg/kg |  | 

— ChEMBL document CHEMBL1125185, “Nonpeptide angiotensin II receptor antagonists: the discovery of a series of N-(biphenylylmethyl)imidazoles as potent, orally active antihypertensives” (J Med Chem, 1991)
